Only some compounds are listed: those with a hit (about 2.3% of all), similar ones and a draw of the others.
Candida biofilm: clotrimazole potentiators killing Candida biofilms, primary screen, with clotrimazole, Alamar Blue; inhibition, % at 6 µM; C. albicans biofilm + clotrimazole; 85,000 compounds, 0.14% hits;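 active = inhibition above 20%; inactive = inhibition below 20%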;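 note: preformed 24 hr biofilms exposed to compound for 48 hr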
JNK3 inh: JNK3 kinase activity inhibitors, primary screen, biochemical, human, purified enzyme; Mitogen-activated protein kinase 10 (Homo sapiens), P53779; HTS; inhibition, % at 8 µM; 60,000 compounds, 0.61% hits; in the data active = inhibition above about 17%
SF-1 act: activators of human SF-1, primary screen, cell-based, CHO-K1, Gal4-SF-1 LBD, luciferase luminescence | Steroidogenic factor 1 (Homo sapiens), Q13285 | 65,000 compounds, 1.9% hits | activation, % at 10 µM | AID 522, 2006 | CHO-K1 Gal4-SF-1 LBD luciferase reporter; % increase over DMSO SF-1-specific signal;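 active = activation above the mean activation of all tested compounds plus 3 SD, cut at about 50% in these data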
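Assay system – CHO-K1 cells with Gal4–hSF-1 LBD chimera plus Gal4-driven luciferase · Quantity – 4,000 cells per well · Times – compound added 1 h post-seeding, 20 h exposure at 37 °C, 5% CO2 · Measured by – luciferase light emission · Benchmarks – DMSO and mock-transfected background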
RORA act: activators of orphan receptor RORA, primary screen, cell-based, luminescence; Nuclear receptor ROR-alpha (Homo sapiens), P35398; CHO-K1 Gal4-RORA LBD luciferase reporter; percent increase over mock-subtracted basal signal; activation, % at 10 µM; 65,000 compounds, 1.5% hits; AID 560, 2006;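 active = activation above the mean of all tested compounds plus 3 SD, cut at about 49% in these data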
Target sequence (P35398 whole entry, looked up, the tested form may be a part): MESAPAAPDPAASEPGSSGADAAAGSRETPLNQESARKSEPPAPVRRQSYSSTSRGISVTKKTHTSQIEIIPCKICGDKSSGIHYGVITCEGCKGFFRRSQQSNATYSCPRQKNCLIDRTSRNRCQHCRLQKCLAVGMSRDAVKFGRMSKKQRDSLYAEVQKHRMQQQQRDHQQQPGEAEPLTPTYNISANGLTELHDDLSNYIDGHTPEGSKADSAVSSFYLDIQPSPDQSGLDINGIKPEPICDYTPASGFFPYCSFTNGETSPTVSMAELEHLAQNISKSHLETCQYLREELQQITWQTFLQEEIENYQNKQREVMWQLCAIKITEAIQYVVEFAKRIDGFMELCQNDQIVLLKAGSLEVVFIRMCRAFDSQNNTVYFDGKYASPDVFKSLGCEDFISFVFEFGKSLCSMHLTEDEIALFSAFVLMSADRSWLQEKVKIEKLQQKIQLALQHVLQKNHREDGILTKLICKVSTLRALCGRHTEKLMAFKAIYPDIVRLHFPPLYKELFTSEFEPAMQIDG
Hits are given with their value; n = inactive; x = no result shown.

SMILES | Candida biofilm | JNK3 inh | SF-1 act | RORA act
CC1=C(C(=O)OC2CCCCCCC2)C(c2ccc(O)cc2)NC(=O)N1 (stereo not given) | n | 22 | n | n
c1ccc(-n2cnnc2SCc2nc3ccccc3s2)cc1 | n | n | 58 | n
Clc1ccc(OCc2nnc(-c3ccccc3Br)o2)cc1 | n | n | n | n
CCC(=O)n1nc(-c2ccc(OC)cc2)nc1SC | n | x | x | x
O=C(c1ccc(-c2ccccc2)cc1)N1CCC(C(=O)N2CCCC2)CC1 | n | n | n | n
Cc1nnc(Sc2nc3c(c(=O)[nH]c(=O)n3C)n2Cc2ccccc2Cl)s1 | x | n | n | n
CCCn1nnc(NC(=O)c2cccc(OCC(C)C)c2)n1 | n | x | n | n
Cc1c(OCC(=O)OC(C)C)ccc2c3c(c(=O)oc12)CCC3 | n | n | n | n
COc1ccccc1-c1ccc(NC2CCCCC2)nn1 | n | n | 80 | n
CCOc1ccc(S(=O)(=O)Nc2ccc(F)cc2)c(C)c1C | n | x | x | x
CCn1cc(C(=O)Nc2nncs2)c(=O)c2cc(F)c(N3CCN(C(=O)c4ccco4)CC3)cc21 | n | n | n | n
O=C1c2ccccc2S(=O)(=O)N1CC1CC(c2ccccc2)=NO1 (stereo not given) | n | n | n | 49
Cc1ccc(N=Cc2nc(-c3ccco3)oc2O)cc1 | n | n | 104.0 | n
CC(C)(C)c1ccc(C(=O)N2CCC(C(=O)NCc3ccncc3)CC2)cc1 | n | n | n | 60
Cc1nc2ccccc2c(=O)n1/N=C/c1ccc(N(C)C)cc1 | n | n | n | n
O=S1(=O)N=C(Nc2nc3c(s2)CCCC3)c2ccccc21 | n | n | 51 | 96
C/C(N)=C(/C#N)C(=O)CSc1nnc(Nc2cccc(C)c2C)s1 | n | n | 58 | n
O=CNC1CCCc2c1[nH]c1ccc(Cl)cc21 (stereo not given) | n | n | n | n
CCc1ccc(C(C(=O)NC2CCCCC2)N(C(=O)CNC(=O)c2ccco2)c2cccnc2)cc1 (stereo not given) | n | x | x | x
Cc1ccc2nc(SCC(=O)c3cc(C)n(C)c3C)[nH]c2c1 | n | x | x | x
c1csc(CSc2nnc3sc4ccccc4n23)c1 | x | n | n | 51
Cc1csc2nc(CNC(=O)c3cccc(C(F)(F)F)c3)cn12 | n | n | n | n
C=C(C)COc1ccc(-c2nc(N)ncc2Oc2ccccc2OCC)c(O)c1 | n | n | n | n
CN(C)c1nc(N)nc(CSc2nnnn2-c2ccccc2)n1 | n | x | x | x
O=C(Nc1ccncc1)C1CCCN(S(=O)(=O)c2cccc3cccnc23)C1 (stereo not given) | n | n | n | 57
SMILES | Candida biofilm | JNK3 inh | SF-1 act | RORA act
CCOC(=O)c1[nH]c(C)c(C(=O)OCC)c1C | n | n | n | n
Cc1ccc2nc(NC3=NCN(Cc4ccccc4)CN3)nc(C)c2c1 | n | n | n | n
CCOc1ccc(N2Cc3ccccc3C2)cc1 | n | n | 62 | 51
O=C(Nc1ccc(-c2nc3ncccc3o2)cc1)c1ccc(Br)o1 | n | n | n | n
COc1cccc(C(=O)Nc2cccc(-c3nnc(-c4ccccc4)o3)c2)c1 | n | n | 92 | n
O=C(c1ccco1)N1CCN(c2nnc(-c3ccccc3)c3ccccc23)CC1 | n | x | x | x
CC(C)NC(=O)c1cc(-c2ccc(Br)cc2)on1 | n | n | n | 66
N#Cc1c(/N=C/N2CCOCC2)sc2c1CCCCC2 | n | n | 83 | 91
Cc1ccc(C(=O)CSc2ccccn2)cc1 | n | n | 84 | n
COc1ccc2nc(NCc3ccccc3)[nH]c2c1 | n | n | n | 51.7
CC1CCCCC1NC(=O)CN1C(=O)CSc2cc(S(=O)(=O)N3CCCCCC3)ccc21 (stereo not given) | n | x | x | x
Cc1onc(-c2ccccc2)c1C(=O)Nc1nc(-c2cc(F)ccc2F)cs1 | n | n | 54 | n
N#C/C(C(=O)Oc1ccccc1)=C1\C=CC=CN1 | n | n | n | 58.5
O=C(CSc1nc2ccccc2[nH]1)N1CCCCC1 | n | n | n | 52
c1csc(-c2cnc3ccccc3n2)c1 | n | 25 | 50 | 95
Cc1sc2nc(CN(Cc3cccs3)C(=O)NC3CCCCC3)[nH]c(=O)c2c1C | x | n | n | n
CCN(CC)C(=O)c1sc2nc(-c3ccc(OC)cc3)cn2c1C | n | n | 80 | 98
O=C(Nc1ccc2ccccc2c1)c1cccnc1 | n | n | 66 | 73
CCn1c(SCC(=O)Nc2ccc(Cl)cc2)nnc1C1CC1 | n | 22 | n | n
COc1ccc(N2CCN(C(=O)CN(C)S(=O)(=O)c3cnc[nH]3)CC2)cc1 | n | x | x | x
CCn1cc(Br)c(C(=O)Nc2cccc(SC)c2)n1 | n | n | 50 | n
O=C(Nc1nsc(-c2ccccc2)n1)c1cccs1 | n | n | 77 | n
O=C(NCc1ccccc1)c1noc2c1CCCCC2 | n | n | 52 | n
CCC(=O)Nc1cccc(-c2nc3ccccc3c(=O)o2)c1 | n | n | n | n
CCSc1nnc(NC(=O)c2cccs2)s1 | n | n | n | 50
SMILES | Candida biofilm | JNK3 inh | SF-1 act | RORA act
CCCc1cc(=O)oc2cc(OCC(=O)N3CCc4ccccc43)ccc12 | n | x | x | x
COc1ccc(CCC(=O)Nc2ccc(-c3noc(-c4ccc(OC)c(OC)c4)n3)cc2)cc1 | n | n | 75 | n
Clc1ccc(OCc2nnc(-c3ccccc3Br)o2)c(Cl)c1 | x | n | n | 90
Nc1nc(Nc2ccccc2Br)nc(C(F)(F)F)n1 | n | n | n | n
O=C(Nc1nnc(C2CCCCC2)s1)c1cccs1 | n | n | 53.7 | n
Cc1c(C(N)=O)sc2ncn(CC(=O)N3CCC(C)CC3)c(=O)c12 | n | x | x | x
CCOc1ccccc1N1Cc2ccccc2C1 | n | x | x | x
N#CCCn1cc(/C=N/O)c(-c2ccc(-c3ccccc3)cc2)n1 | n | n | 57 | n
O=Cc1cn(-c2ccccc2)nc1-c1ccc2c(c1)OCCO2 | n | x | x | x
CN(CCC#N)C(=O)CSc1ncnc2sc(-c3ccccc3)cc12 | n | n | n | 52
N#C/C(=C\c1cn(-c2ccccc2)nc1-c1cccnc1)c1nnc2n1CCCCC2 | n | x | x | x
CCCSc1nnc(NC(=O)Nc2ccccc2)s1 | n | n | 53 | n
CNC(=O)c1sc2nc(-c3ccc(OC)cc3)cn2c1C | n | n | n | 62
COC(=O)c1c(C#N)c(N)nc2c1CCCC2 | n | 19 | n | n
Cc1c(Cl)cccc1NC(=O)C1NC(=O)CC1c1ccccc1 (stereo not given) | n | x | x | x
CCN(CC)S(=O)(=O)c1cccc(C(=O)NC(C(=O)Nc2nnc(C)s2)C(C)C)c1 (stereo not given) | n | x | x | x
O=C(Nc1ccc(-c2nc3cccnc3s2)cc1)c1ccco1 | n | 23 | n | n
c1ccc2[nH]c(CSc3ncnc4c3oc3ccccc34)nc2c1 | n | 19 | n | n
COc1ccccc1C(=O)Nc1cc2ccccc2oc1=O | n | x | x | x
CCOc1ccc(-c2nc(N)ncc2-c2ccccc2)c(O)c1 | n | 51 | n | n
COc1ccc(-c2noc(Cc3ccccc3OC)n2)cc1 | n | n | n | n
O=c1[nH]c(=O)n(CCOc2ccc(Cl)cc2)cc1Br | n | n | n | n
COc1cccc2cc(C(=O)Nc3cccc(C)n3)c(=O)oc12 | n | n | 73 | 58
O=C(Nc1ccc2c(c1)oc1ccccc12)N1CCOCC1 | n | n | 52 | n
Cc1occc1C(=O)Nc1cccc2ccccc12 | n | n | 74 | n
CCSc1nnc(NC(=O)c2cc(C)oc2C)s1 | n | n | 76 | 60
Cc1cc(NC(=O)CSc2nc(CC(C)(C)C)nc3c2c(=O)n(C)c(=O)n3C)no1 | n | x | x | x
Cc1nnc(SCc2nc3ccccc3s2)n1-c1ccccc1 | n | n | n | 76

Bioassay records as filed in PubChem BioAssay.
